# MPTP block: permeability transition pore inhibition. isolated mouse mitochondria, Ca2+ swelling absorbance, 30 min. AID 602449. 1.4% of 360,000 active. inhibition, % at 10 µM;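 active means inhibition of 50% or more, scaled per plate between neutral and stimulator controls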
# WT yeast gro inh: growth inhibition of WT yeast, mitochondrial fusion screen. AID 1362. mitochondrial fusion phenotypic screen, WT strain. inhibition, % at 10 µM. 2.1% of 190,000 active; in the data active means inhibition above about 58%; tested in S. cerevisiae
# CHOP inhibitor: CHOP inhibition in unfolded protein response; CHO-K1 CHOP-promoter luciferase, tunicamycin-induced, 15-18 h; 3.8% of 220,000 active; AID 2732; inhibition, % at 10 µM;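 active means compounds that reduced the stress-induced luciferase reporter signal by more than about 70% of percent inhibition, limit read from the data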
# GRIN3A LBD mod: modulates the human NR3A ligand-binding domain; NR3A LBD differential scanning fluorimetry, Tm shift; 0% = protein alone, 100% = glycine-bound protein; 2.5% of 340,000 active; Tm shift relative to glycine control, % at 25 µM;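 active means melting temperature shift of at least 10% of the positive control shift, at one fixed dose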
# Tb MetRS inh: Trypanosoma brucei MetRS inhibition; AID 624268; inhibition, % at 11.9 µM; purified T. brucei MetRS, ATP depletion, Kinase-Glo luminescence; 0.4% of 360,000 active;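 active means inhibition above a per-plate cutoff of the control wells' mean inhibition plus 3 SD, cut at about 5.5% in these data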
#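 Assay system: T. brucei methionyl-tRNA synthetase, purified | Medium: HEPES buffer with MgCl2, KCl, DTT, spermine, BSA, pyrophosphatase | Compound: 11.9 µM single point | Incubation: 15 min enzyme-compound preincubation, 2 h reaction, 10 min detection, 25 °C | Measured by: Kinase-Glo luciferase luminescence reporting remaining unconsumed ATP | Measure: % inhibition normalized to control-well medians | Replication: Singlicate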
# EBV gp42 inh: inhibitors of Epstein-Barr virus glycoprotein 42. 0.42% of 220,000 active. inhibition, % (tested at 21.74 µM). Q1HVG2. Fluorescence polarization binding assay, mP read-out. AID 1085; in the data active means inhibition above about 50%
# Target sequence (Q1HVG2 whole entry, looked up): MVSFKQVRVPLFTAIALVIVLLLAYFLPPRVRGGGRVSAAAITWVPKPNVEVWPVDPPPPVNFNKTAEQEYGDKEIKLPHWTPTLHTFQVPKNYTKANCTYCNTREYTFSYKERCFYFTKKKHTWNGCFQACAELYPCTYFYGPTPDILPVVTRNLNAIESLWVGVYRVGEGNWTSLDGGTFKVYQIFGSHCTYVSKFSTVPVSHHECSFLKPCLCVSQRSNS
# Numbers stand for hits; i = inactive; nt = no result shown. A selection: hits, their analogues and other compounds. The true share with any hit is near 6.4%.
SMILES,MPTP block,WT yeast gro inh,CHOP inhibitor,GRIN3A LBD mod,Tb MetRS inh,EBV gp42 inh
CCOC(=O)c1cc2c(=O)n3ccccc3nc2n(C(C)C)c1=NC(=O)c1ccncc1,i,i,i,i,i,i
Cc1nc(N(C)Cc2ccccc2)c2nnn(Cc3ccccc3)c2n1,i,79.9,i,i,i,i
c1ccc(Cn2nnc3c(NCc4ccc5c(c4)OCO5)nc(C4CC4)nc32)cc1,i,i,i,i,i,i
CC1=C(Nc2ccc(C(=O)O)cc2)C(=O)c2ccccc2C1=O,i,nt,nt,i,i,nt
CN(C)C1=NCCN1CCc1ccc(F)cc1,i,nt,nt,i,i,nt
Cc1[nH]n(-c2ccc([N+](=O)[O-])cc2)c(=O)c1C=NCCc1c[nH]c2ccccc12,i,i,i,27,i,i
COc1ccc(-c2cc(Nc3ccccc3NC(=O)C(F)(F)F)n(CCC#N)n2)cc1,i,i,i,i,i,i
O=S(=O)(c1ccc(F)cc1)N1CN(Cc2ccco2)c2nc3ccccc3nc21,i,63.0,i,i,i,i
Cc1ccc(NS(=O)(=O)c2ccc(NC(=O)CN(c3cc([N+](=O)[O-])ccc3C)S(C)(=O)=O)cc2)c(C)c1,i,i,i,13.0,i,i
CCCSc1nsc(NC(=O)CC)n1,i,i,i,i,i,i
Cn1c(N/N=C/c2ccccc2)nc2sc3c(c2c1=O)CCC3,i,61.7,i,i,i,i
CN1CCN(C(=O)Nc2ccc([N+](=O)[O-])cc2)CC1,i,nt,i,i,i,i
O=C(CSc1ccc(Br)c2cccc(Cl)c12)Nc1ccc(S(=O)(=O)Nc2nccs2)cc1,i,i,i,13,i,i
Cc1ccccc1-c1nc(CS(=O)CC(=O)NCc2ccccc2)c(C)o1 (stereo not given),i,i,i,i,i,i
Cc1cccn2c(=O)c3cc(C(=O)NCc4ccco4)c(=N)n(C4CCCCC4)c3nc12,i,nt,nt,i,i,nt
COc1ccc(C(=O)N2CC(=O)Nc3ccccc32)cc1S(=O)(=O)N1CCCC1,i,i,i,i,i,i
Cc1nc(Cl)c2c(n1)NC1=C(O2)C(=O)CCC1,i,i,i,i,i,136
COC(=O)[C@@H](Cc1c[nH]c2ccccc12)NC(=O)c1ccc2c(c1)OCO2,i,nt,nt,i,i,nt
CC(=O)c1ccc(N2CCN(C(=O)Nc3ccc(Cl)cc3)CC2)cc1,i,i,i,i,i,i
O=S(=O)(c1ccc(Br)s1)N1CCN(CCc2ccccc2)CC1,i,nt,nt,i,i,nt
CCOC(=O)C1(CC)Oc2ccccc2C(c2ccc(OC)cc2)=C1C(=O)OC (stereo not given),i,nt,nt,i,i,nt
CCOC(=O)c1nc(Nc2ccc(Nc3ccccc3)cc2)c2ccccc2n1,i,72,i,i,i,i
Cc1ccc2nc(-c3ccc(NC(=S)NC(=O)C(C)C)cc3)sc2c1,i,i,i,i,i,i
COc1cccc(NC(=O)CN(C)C(=O)c2ccc(NC(=O)CC3SC(N4CCCC4)=NC3=O)cc2)c1 (stereo not given),i,nt,nt,11,i,nt
CCOc1ccc(Nc2nnc(SCc3nc4ccccc4c(=O)[nH]3)s2)cc1,i,nt,95.9,i,i,i
SMILES,MPTP block,WT yeast gro inh,CHOP inhibitor,GRIN3A LBD mod,Tb MetRS inh,EBV gp42 inh
CCOC(=O)C1(CC2CCCCO2)CCN(S(=O)(=O)c2ccccc2)CC1 (stereo not given),i,i,i,i,i,i
CC1CCOC2(O1)C(=O)Nc1ccccc12 (stereo not given),i,i,i,i,i,i
Cc1c(C(=O)OCC(=O)Nc2cccc(S(N)(=O)=O)c2)oc2c1ccc1ccccc12,i,i,i,15,i,i
NC(=O)CC(NC(=O)Cc1ccc(Br)cc1)c1ccc(N2CCC(Br)CC2)c([N+](=O)[O-])c1 (stereo not given),i,nt,87,i,i,i
COc1ccccc1NC(=O)NCC(=O)Nc1ccc(F)c(F)c1,i,i,i,i,i,i
Nc1nonc1-n1nnc(C(=O)N/N=C/c2ccccc2F)c1-c1cccs1,i,nt,nt,i,i,nt
Cc1nn(Cc2ccc(Cl)cc2Cl)c(C)c1NC(=O)c1sc2ccccc2c1Cl,i,i,i,i,i,i
O=c1cc(-c2ccccc2)oc2ccc(Cl)cc12,i,nt,nt,14,i,nt
Cc1nc2ccc(NC(=O)c3cc(S(=O)(=O)N4CCOCC4)ccc3C)cc2s1,i,i,i,i,i,i
CCn1c(SC(C)C(=O)O)nc2sc3c(c2c1=O)CCC3 (stereo not given),i,i,i,i,i,52
CCCN=CC1=C(O)CC(c2ccccc2)CC1=O (stereo not given),i,i,i,391,i,i
CCOCCCN(Cc1ccco1)S(=O)(=O)c1csc(C(N)=O)c1,i,nt,nt,i,i,nt
COc1ccc(/C=C/C(=O)N(CC(C)C)CC(C)C)cc1Br,i,i,84,i,i,i

# Source: PubChem (several laboratories)
